Values after ≈ are worked out from the molar mass of the structure shown. Bridge positions count the residues as written; N and C are the ends. Square brackets hold non-standard residues; d marks the D form. Peptide text beside a SMILES is read from it. * marks the point of attachment. Ileψ(thiazoline)Cys = CC[C@H](C)[C@H](N)C1=N[C@H](C(=O)*)CS1; dOrn = NCCC[C@@H](N)C(=O)O

What all share (assay type): functional
Assay [1] relates to Listeria monocytogenes. The assay can be described thus: Antibacterial activity against 10^5 CFU/ml wild-type Listeria monocytogenes EGD-e Serovar 1/2a after 16 hrs by two fold serial dilution method. An outline of the steps: (§1)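 Broth microdilution in TSB-YE: 2-fold serial dilutions of antimicrobial mixed 1:1 with target cells at 10^5 CFU/ml. Incubated 20 h for HPLC-purified nisin A, 16 h for other antimicrobials. MIC is the lowest concentration giving no visible growth. For nisin and gallidermin, the μg/ml value is converted from a μM value.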

The subject of assay [2] is Listeria monocytogenes. Nature of the assay: Antibacterial activity against 10^5 CFU/ml telA-deficient Listeria monocytogenes EGD-e Serovar 1/2a after 16 hrs by two fold serial dilution method. An outline of the steps:
as §1

Assay [3] relates to Listeria monocytogenes. The assay can be described thus: Ratio of MIC wild-type Listeria monocytogenes EGD-e Serovar 1/2a to MIC for telA-deficient Listeria monocytogenes EGD-e Serovar 1/2a. An outline of the steps:
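Both MICs come from the TSB-YE 2-fold broth microdilution (10^5 CFU/ml; 20 h for purified nisin A, 16 h for others). The ratio compares the parent EGDe MIC with the ΔtelA MIC.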

For assay [4], the system named is Listeria monocytogenes. The assay can be described thus: Antibacterial activity against 10^7 CFU/ml wild-type Listeria monocytogenes EGD-e Serovar 1/2a at 30 ug after 16 hrs by disk diffusion assay. Particulars: read-out: IZ. The method in brief: (§2)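 Stationary-phase (16 h) cultures were diluted to 10^7 CFU/ml and swabbed onto TSA-YE. 6-mm disks carrying a single antibiotic were laid on the agar. Zones of inhibition were measured after overnight (16 h) growth.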

For assay [5], the system named is Listeria monocytogenes. The assay can be described thus: Antibacterial activity against 10^7 CFU/ml telA-deficient Listeria monocytogenes EGD-e Serovar 1/2a at 30 ug after 16 hrs by disk diffusion assay. To be noted: read-out: IZ. The method in brief: as §2
Assay [6] concerns Listeria monocytogenes. The assay can be described thus: Antibacterial activity against 10^7 CFU/ml wild-type Listeria monocytogenes EGD-e Serovar 1/2a […] after 16 hrs by disk diffusion assay. Particulars: read-out: IZ. An outline of the steps: as §2
In assay [7] the test system is Listeria monocytogenes. Nature of the assay: Antibacterial activity against 10^7 CFU/ml telA-deficient Listeria monocytogenes EGD-e Serovar 1/2a at 10 ug after 16 hrs by disk diffusion assay. To be noted: read-out: IZ. An outline of the steps:
as §2

Assay [8] relates to Listeria monocytogenes. Nature of the assay: Antibacterial activity against 10^7 CFU/ml wild-type Listeria monocytogenes EGD-e Serovar 1/2a at 5 ug after 16 hrs by disk diffusion assay. To be noted: read-out: IZ. The method in brief:
as §2

In assay [9] the test system is Listeria monocytogenes. Nature of the assay: Antibacterial activity against 10^7 CFU/ml telA-deficient Listeria monocytogenes EGD-e Serovar 1/2a at 5 ug after 16 hrs by disk diffusion assay. Particulars: read-out: IZ. An outline of the steps:
as §2

The test system of assay [10] is Listeria monocytogenes. Nature of the assay: Antibacterial activity against 10^7 CFU/ml wild-type Listeria monocytogenes EGD-e Serovar 1/2a at 1 ug after 16 hrs by disk diffusion assay. Particulars: read-out: IZ. An outline of the steps: (§3)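 Stationary-phase (16 h) cultures diluted to 10^7 CFU/ml and swabbed onto TSA-YE agar. Six-millimetre disks infused with antibiotic placed on plates. Inhibition zones measured after overnight (16 h) growth. Strains grown at 37°C in tryptic soy broth with yeast extract.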

In assay [11] the test system is Listeria monocytogenes. The assay can be described thus: Antibacterial activity against 10^7 CFU/ml telA-deficient Listeria monocytogenes EGD-e Serovar 1/2a […] after 16 hrs by disk diffusion assay. Particulars: read-out: IZ. The method in brief: as §3

Take `C/C=C(/NC(=O)[C@H](CCCCN)NC(=O)[C@H](C)NC(=O)[C@H]1CS[C@@H](C)[C@@H](NC(=O)[C@H]2CSC[C@@H](NC(=O)[C@H](C)NC(=O)[C@@H](N)[C@@H](C)CC)C(=O)N[C@@H](CCCCN)C(=O)N[C@@H](Cc3ccccc3)C(=O)N[C@@H](CC(C)C)C(=O)N2)C(=O)N2CCC[C@H]2C(=O)NCC(=O)N1)C(=O)NCC(=O)N[C@@H]1CSC[C@H]2NC(=O)[C@H](Cc3ccc(O)cc3)NC(=O)[C@@H](CS/C=C/NC2=O)NC(=O)[C@H](CC(N)=O)NC(=O)[C@H](Cc2ccccc2)NC1=O` [GALLIDERMIN]: the MIC is 1.97 µg/mL (≈ 0.91 µM) in [1] and 0.246 µg/mL (≈ 0.114 µM) in [2]. Besides, the fold change (FC) in assay [3] came out at 8.
On to `CO/N=C(\C(=O)N[C@@H]1C(=O)N2C(C(=O)O)=C(COC(C)=O)CS[C@H]12)c1csc(N)n1` [CEFOTAXIME], for which the zone of inhibition at 30 µg/disc was 21.3 mm in assay [4] and 23.7 mm in assay [5]. Further, the MIC turned out to be 2 µg/mL (≈ 4.39 µM) in assay [1] and 1 µg/mL (≈ 2.2 µM) in assay [2]. Besides, the fold change (FC) in [3] stood at 2.
As for `CC[C@H](C)[C@H](N)C1=N[C@H](C(=O)N[C@@H](CC(C)C)C(=O)N[C@H](CCC(=O)O)C(=O)N[C@H](C(=O)N[C@H]2CCCCNC(=O)[C@H](CC(N)=O)NC(=O)[C@@H](CC(=O)O)NC(=O)[C@H](Cc3cnc[nH]3)NC(=O)[C@@H](Cc3ccccc3)NC(=O)[C@H]([C@@H](C)CC)NC(=O)[C@@H](CCCN)NC2=O)[C@@H](C)CC)CS1` [BACITRACIN] ({Ileψ(thiazoline)Cys}-L[dE]IK[dOrn]I[dF]H[dD]N; lactam 4-C), the zone of inhibition at 10 µg/disc in assay [6] stood at 12.5 mm; in assay [7] it was 15.1 mm. Moreover, the MIC in [1] amounted to 256 µg/mL (≈ 180 µM); in assay [2], 128 µg/mL (≈ 90 µM). The fold change (FC) in assay [3] is 2.
With `COc1cccc(OC)c1C(=O)N[C@@H]1C(=O)N2[C@@H]1SC(C)(C)[C@@H]2C(=O)O` [METHICILLIN], the zone of inhibition at 5 µg/disc stood at 25.6 mm in [8] and 26.7 mm in assay [9].
Consider `Cc1onc(-c2ccccc2)c1C(=O)N[C@@H]1C(=O)N2[C@@H]1SC(C)(C)[C@@H]2C(=O)O` [OXACILLIN], for which the results for the zone of inhibition at 1 µg/disc in assay [10] and in assay [11] were 10.7 mm and 12.3 mm, respectively.
For the compound `CO/N=C(\C(=O)N[C@@H]1C(=O)N2C(C(=O)O)=C(COC(N)=O)CS[C@H]12)c1ccco1` [CEFUROXIME], the values for the zone of inhibition at 30 µg/disc in assay [4] and in [5] were 21.1 mm and 24.4 mm, respectively. Moreover, the MIC worked out at 2.87 µg/mL (≈ 6.76 µM) in assay [1] and 1.44 µg/mL (≈ 3.39 µM) in [2]. The fold change (FC) in assay [3] was 2.

These data come from ChEMBL document CHEMBL1671746, “TelA contributes to the innate resistance of Listeria monocytogenes to nisin and other cell wall-acting antibiotics” (2010).
